Results published in ChEMBL document CHEMBL4818993, “Installation of an aryl boronic acid function into the external section of N-aryl-oxazolidinones: Synthesis and antimicrobial evaluation” (2021).
Converted amounts (≈) assume the structure as drawn.

Assays:
Enterococcus faecalis [1] = test: Antibacterial activity against vancomycin resistant Enterococcus faecalis 51575 assessed as inhibition of bacterial growth measured after 24 hrs; type: functional
Enterococcus faecium [2] = test: Antibacterial activity against Enterococcus faecium 35667 assessed as inhibition of bacterial growth measured after 24 hrs; type: functional
Enterococcus faecium [3] = test: Antibacterial activity against vancomycin resistant Enterococcus faecium 700221 assessed as inhibition of bacterial growth measured after 24 hrs; type: functional
Staphylococcus aureus [4] = test: Antibacterial activity against Staphylococcus aureus 29213 assessed as inhibition of bacterial growth measured after 24 hrs; type: functional
Staphylococcus aureus [5] = test: Antibacterial activity against Methicillin resistant Staphylococcus aureus 43300 assessed as inhibition of bacterial growth measured after 24 hrs; type: functional
[6] = Efflux ratio of MIC for Escherichia coli 25922 to MIC for Escherichia coli JW5503; type: functional
Outline: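 Ratio of the MIC against wild-type E. coli ATCC 25922 to the MIC against the tolC deletion mutant JW5503. Both MICs were read after 24 h, n = 3. Not determined when the MIC was >50 μM for both strains.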

Enterococcus faecalis [7] = test: Antibacterial activity against Enterococcus faecalis 29212 assessed as inhibition of bacterial growth measured after 24 hrs; conditions: Enterococcus faecalis, 29212, 24 h
Escherichia coli = test: Antibacterial activity against Escherichia coli JW5503 delta tolC mutant assessed as inhibition of bacterial growth measured after 24 hrs; conditions: JW5503, 24 h

Compound	MIC (Enterococcus faecalis [1])	MIC (Enterococcus faecium [2])	MIC (Enterococcus faecium [3])	MIC (Staphylococcus aureus [4])	MIC (Staphylococcus aureus [5])	Ratio [6]	MIC (Enterococcus faecalis [7])	MIC (Escherichia coli)
CC(=O)NC[C@H]1CN(c2ccc(-c3cccc(CO)c3)c(F)c2)C(=O)O1	3.13 µM (≈ 1.12 µg/mL)	1.56 µM (≈ 0.559 µg/mL)	1.56 µM (≈ 0.559 µg/mL)	3.13 µM (≈ 1.12 µg/mL)	1.56 µM (≈ 0.559 µg/mL)	> 16	1.56 µM (≈ 0.559 µg/mL)	3.13 µM (≈ 1.12 µg/mL)
CC(=O)NC[C@H]1CN(c2ccc(-c3ccc(CNC(=O)c4ccc(B(O)O)cc4)cc3)c(F)c2)C(=O)O1	0.39 µM (≈ 0.197 µg/mL)	0.39 µM (≈ 0.197 µg/mL)	0.39 µM (≈ 0.197 µg/mL)	0.78 µM (≈ 0.394 µg/mL)	0.78 µM (≈ 0.394 µg/mL)	> 64	0.39 µM (≈ 0.197 µg/mL)	0.78 µM (≈ 0.394 µg/mL)
CC(=O)NC[C@H]1CN(c2ccc(N3CCOCC3)c(F)c2)C(=O)O1 [LINEZOLID]	6.25 µM (≈ 2.11 µg/mL)	12.5 µM (≈ 4.22 µg/mL)	6.25 µM (≈ 2.11 µg/mL)	6.25 µM (≈ 2.11 µg/mL)	6.25 µM (≈ 2.11 µg/mL)	> 1	6.25 µM (≈ 2.11 µg/mL)	75 µM (≈ 25.3 µg/mL)
CC(=O)NCC1CN(c2ccc(-c3ccc(COC(=O)c4ccccc4)cc3)c(F)c2)C(=O)O1 (stereo not drawn)	3.13 µM (≈ 1.45 µg/mL)	6.25 µM (≈ 2.89 µg/mL)	3.13 µM (≈ 1.45 µg/mL)	3.13 µM (≈ 1.45 µg/mL)	3.13 µM (≈ 1.45 µg/mL)		3.13 µM (≈ 1.45 µg/mL)	> 50 µM
O=C(O)c1ccc(B(O)O)cc1	> 50 µM	> 50 µM	> 50 µM	> 50 µM	> 50 µM		> 50 µM	> 50 µM
CC(=O)NC[C@H]1CN(c2ccc(-c3ccc(CNC(=O)c4cccc(B(O)O)c4)cc3)c(F)c2)C(=O)O1	0.39 µM (≈ 0.197 µg/mL)	0.78 µM (≈ 0.394 µg/mL)	0.78 µM (≈ 0.394 µg/mL)	0.78 µM (≈ 0.394 µg/mL)	0.78 µM (≈ 0.394 µg/mL)	> 64	0.39 µM (≈ 0.197 µg/mL)	0.78 µM (≈ 0.394 µg/mL)
CC(=O)NC[C@H]1CN(c2ccc(-c3ccc(CN)cc3)c(F)c2)C(=O)O1	1.56 µM (≈ 0.558 µg/mL)	0.78 µM (≈ 0.279 µg/mL)	1.56 µM (≈ 0.558 µg/mL)	3.13 µM (≈ 1.12 µg/mL)	3.13 µM (≈ 1.12 µg/mL)	> 8	1.56 µM (≈ 0.558 µg/mL)	6.25 µM (≈ 2.23 µg/mL)
O=C(O)c1cn(C2CC2)c2cc(N3CCNCC3)c(F)cc2c1=O [CIPROFLOXACIN]	3 µM (≈ 0.994 µg/mL)			1.5 µM (≈ 0.497 µg/mL)				
CC(=O)NCC1CN(c2ccc(-c3ccc(COC(=O)c4ccc(B(O)O)c(F)c4)cc3)c(F)c2)C(=O)O1 (stereo not drawn)	0.78 µM (≈ 0.409 µg/mL)	1.56 µM (≈ 0.818 µg/mL)	1.56 µM (≈ 0.818 µg/mL)	1.56 µM (≈ 0.818 µg/mL)	1.56 µM (≈ 0.818 µg/mL)	> 4	1.56 µM (≈ 0.818 µg/mL)	12.5 µM (≈ 6.55 µg/mL)
CC(=O)NC[C@H]1CN(c2ccc(-c3cccc(COC(=O)c4ccc(B(O)O)cc4)c3)c(F)c2)C(=O)O1	0.39 µM (≈ 0.197 µg/mL)	0.78 µM (≈ 0.395 µg/mL)	0.78 µM (≈ 0.395 µg/mL)	0.78 µM (≈ 0.395 µg/mL)	0.78 µM (≈ 0.395 µg/mL)	> 16	0.78 µM (≈ 0.395 µg/mL)	3.13 µM (≈ 1.58 µg/mL)
CC(=O)NC[C@H]1CN(c2ccc(-c3ccc(CO)cc3)c(F)c2)C(=O)O1	0.78 µM (≈ 0.28 µg/mL)	0.78 µM (≈ 0.28 µg/mL)	0.78 µM (≈ 0.28 µg/mL)	1.56 µM (≈ 0.559 µg/mL)	0.78 µM (≈ 0.28 µg/mL)	> 32	0.78 µM (≈ 0.28 µg/mL)	1.56 µM (≈ 0.559 µg/mL)
CC(=O)NC[C@H]1CN(c2ccc(-c3ccc(O)cc3)c(F)c2)C(=O)O1	0.39 µM (≈ 0.134 µg/mL)	0.78 µM (≈ 0.269 µg/mL)	0.39 µM (≈ 0.134 µg/mL)	0.78 µM (≈ 0.269 µg/mL)	0.78 µM (≈ 0.269 µg/mL)	> 32	0.39 µM (≈ 0.134 µg/mL)	1.56 µM (≈ 0.537 µg/mL)
CC(=O)NCC1CN(c2ccc(-c3ccc(COC(=O)c4ccc(B(O)O)cc4Cl)cc3)c(F)c2)C(=O)O1 (stereo not drawn)	3.13 µM (≈ 1.69 µg/mL)	3.13 µM (≈ 1.69 µg/mL)	3.13 µM (≈ 1.69 µg/mL)	3.13 µM (≈ 1.69 µg/mL)	3.13 µM (≈ 1.69 µg/mL)	> 2	3.13 µM (≈ 1.69 µg/mL)	25 µM (≈ 13.5 µg/mL)
CC(=O)NCC1CN(c2ccc(-c3ccc(COC(=O)c4ccc(B(O)O)c(Cl)c4)cc3)c(F)c2)C(=O)O1 (stereo not drawn)	1.56 µM (≈ 0.844 µg/mL)	1.56 µM (≈ 0.844 µg/mL)	1.56 µM (≈ 0.844 µg/mL)	1.56 µM (≈ 0.844 µg/mL)	1.56 µM (≈ 0.844 µg/mL)	> 2	1.56 µM (≈ 0.844 µg/mL)	25 µM (≈ 13.5 µg/mL)
CC(=O)NCC1CN(c2ccc(-c3ccc(COC(=O)c4ccc(B(O)O)cc4F)cc3)c(F)c2)C(=O)O1 (stereo not drawn)	1.56 µM (≈ 0.818 µg/mL)	1.56 µM (≈ 0.818 µg/mL)	1.56 µM (≈ 0.818 µg/mL)	1.56 µM (≈ 0.818 µg/mL)	1.56 µM (≈ 0.818 µg/mL)	> 2	1.56 µM (≈ 0.818 µg/mL)	25 µM (≈ 13.1 µg/mL)
CC(=O)NC[C@H]1CN(c2ccc(-c3ccc(OC(=O)c4ccc(B(O)O)cc4)cc3)c(F)c2)C(=O)O1	> 50 µM	> 50 µM	> 50 µM	> 50 µM	> 50 µM		> 50 µM	> 50 µM
CC(=O)NC[C@H]1CN(c2ccc(-c3ccc(COC(=O)c4cccc(B(O)O)c4)cc3)c(F)c2)C(=O)O1	0.78 µM (≈ 0.395 µg/mL)	> 50 µM	> 50 µM	1.56 µM (≈ 0.79 µg/mL)	0.78 µM (≈ 0.395 µg/mL)	> 16	> 50 µM	3.13 µM (≈ 1.58 µg/mL)
CC(=O)NCC1CN(c2ccc(-c3ccc(COC(=O)c4ccc(B(O)O)cc4)cc3)c(F)c2)C(=O)O1 (stereo not drawn)	1.56 µM (≈ 0.79 µg/mL)	3.23 µM (≈ 1.64 µg/mL)	1.56 µM (≈ 0.79 µg/mL)	3.13 µM (≈ 1.58 µg/mL)	1.56 µM (≈ 0.79 µg/mL)	> 8	3.13 µM (≈ 1.58 µg/mL)	6.25 µM (≈ 3.16 µg/mL)
CC(=O)NC[C@H]1CN(c2ccc(-c3ccc(COC(=O)c4ccc(B(O)O)cc4)cc3)c(F)c2)C(=O)O1	0.39 µM (≈ 0.197 µg/mL)	0.78 µM (≈ 0.395 µg/mL)	0.39 µM (≈ 0.197 µg/mL)	0.78 µM (≈ 0.395 µg/mL)	0.78 µM (≈ 0.395 µg/mL)	> 16	0.78 µM (≈ 0.395 µg/mL)	3.13 µM (≈ 1.58 µg/mL)
